Assay results: ChEMBL document CHEMBL1129335, “Synthesis and structure-activity relationships of 2-substituted D-tryptophan-containing peptidic endothelin receptor antagonists: importance of the C-2 substituent of the D-tryptophan residue for endothelin A and B receptor subtype selectivity” (J Med Chem, 1996)

Assays:
Endothelin-1 receptor [1] = molecular target: T1, Endothelin-1 receptor (Homo sapiens, UniProt P25101); experiment: Binding affinity towards Endothelin A receptor in human neuroblastoma-derived cell line SK-N-MC membranes; type: cell-based
T1 sequence (P25101 whole entry): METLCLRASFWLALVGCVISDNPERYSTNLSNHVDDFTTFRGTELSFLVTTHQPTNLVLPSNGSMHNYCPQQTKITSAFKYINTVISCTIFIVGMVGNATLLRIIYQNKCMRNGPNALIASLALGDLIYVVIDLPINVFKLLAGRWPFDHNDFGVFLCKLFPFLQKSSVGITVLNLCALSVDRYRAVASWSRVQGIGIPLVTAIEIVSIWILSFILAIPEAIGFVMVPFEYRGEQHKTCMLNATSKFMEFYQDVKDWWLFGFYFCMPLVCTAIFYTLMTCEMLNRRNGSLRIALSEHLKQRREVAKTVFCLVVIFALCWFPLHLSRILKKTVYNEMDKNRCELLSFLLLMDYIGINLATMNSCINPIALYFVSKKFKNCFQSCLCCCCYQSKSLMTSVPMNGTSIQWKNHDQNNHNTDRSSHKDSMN
How it was run: (§1)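 Membrane binding assay on human receptors. ETA came from the neuroblastoma-derived line SK-N-MC and ETB from Girardi heart cells. Inhibition was expressed as IC50.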

Endothelin-1 receptor [2] = molecular target: T2, Endothelin-1 receptor (Sus scrofa, UniProt Q29010); experiment: Binding affinity towards endothelin A receptor in porcine aortic smooth muscle membranes.
T2 sequence (Q29010 whole entry): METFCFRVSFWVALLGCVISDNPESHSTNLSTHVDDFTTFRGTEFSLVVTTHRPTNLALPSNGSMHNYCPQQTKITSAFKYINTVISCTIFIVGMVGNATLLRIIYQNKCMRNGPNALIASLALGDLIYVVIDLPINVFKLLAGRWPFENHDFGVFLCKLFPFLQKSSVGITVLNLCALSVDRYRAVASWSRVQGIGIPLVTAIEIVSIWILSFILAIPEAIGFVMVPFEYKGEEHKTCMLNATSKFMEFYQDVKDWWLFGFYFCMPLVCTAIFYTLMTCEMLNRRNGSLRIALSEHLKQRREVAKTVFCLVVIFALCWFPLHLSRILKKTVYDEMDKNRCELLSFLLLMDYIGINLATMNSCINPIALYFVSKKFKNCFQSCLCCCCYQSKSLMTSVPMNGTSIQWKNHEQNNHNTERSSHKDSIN
How it was run: (§2)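 Competitive binding in porcine membranes: aortic smooth muscle for ETA and cerebellum for ETB, run by a previously reported method. Variation was generally within 10%.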

[3] = molecular target: T3, Endothelin receptor type B (Sus scrofa, UniProt P35463); experiment: Binding affinity towards endothelin B receptor in porcine cerebellum membranes; type: cell membranes, Membrane; how it was run: as §2
T3 sequence (P35463 whole entry): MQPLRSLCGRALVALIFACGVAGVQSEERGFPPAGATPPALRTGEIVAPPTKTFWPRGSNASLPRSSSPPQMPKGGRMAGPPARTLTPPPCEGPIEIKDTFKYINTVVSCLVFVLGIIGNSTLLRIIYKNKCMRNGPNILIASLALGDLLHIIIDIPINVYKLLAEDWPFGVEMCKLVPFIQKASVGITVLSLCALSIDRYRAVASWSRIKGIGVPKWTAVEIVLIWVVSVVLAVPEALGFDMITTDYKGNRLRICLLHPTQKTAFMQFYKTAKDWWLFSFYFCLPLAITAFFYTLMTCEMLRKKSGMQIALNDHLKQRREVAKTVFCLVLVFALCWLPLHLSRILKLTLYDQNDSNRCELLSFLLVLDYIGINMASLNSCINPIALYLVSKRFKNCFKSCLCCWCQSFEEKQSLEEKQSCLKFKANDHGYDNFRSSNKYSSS

[4] = molecular target: T4, Endothelin receptor type B (Homo sapiens, UniProt P24530); experiment: Binding affinity rowards Endothelin B receptor in human girardi heart cell membranes; how it was run: as §1
T4 sequence (P24530 whole entry): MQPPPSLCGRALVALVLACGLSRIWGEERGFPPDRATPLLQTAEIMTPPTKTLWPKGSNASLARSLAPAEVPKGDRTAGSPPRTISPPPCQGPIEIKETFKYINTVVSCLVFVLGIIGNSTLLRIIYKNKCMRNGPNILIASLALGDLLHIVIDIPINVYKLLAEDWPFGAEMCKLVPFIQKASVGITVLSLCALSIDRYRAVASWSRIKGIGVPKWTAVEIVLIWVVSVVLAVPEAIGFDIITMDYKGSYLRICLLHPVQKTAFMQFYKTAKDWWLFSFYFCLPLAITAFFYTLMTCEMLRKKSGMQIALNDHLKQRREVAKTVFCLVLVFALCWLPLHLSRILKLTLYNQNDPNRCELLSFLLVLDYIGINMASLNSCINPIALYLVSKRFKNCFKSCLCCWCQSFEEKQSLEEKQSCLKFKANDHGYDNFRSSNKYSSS

[5] = Antagonistic activity against Endothelin B receptor by BQ-3020 induced constriction in isolated rabbit pulmonary arteries; type: functional; settings: Oryctolagus cuniculus; read-out: pA2 (converted)
How it was run: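 Isolated rabbit pulmonary arteries were contracted with the ETB-selective agonist BQ-3020, following a previously reported protocol. Antagonist potency was given as pA2.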

[6] = Inhibitory activity against ET 1 induced calcium increase in human Girardi heart cells; type: functional, cell-based
How it was run: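 Intracellular Ca2+ rise in intact human Girardi heart cells was induced by ET-1, run by a reported method. Inhibition was expressed as IC50. Compounds were also applied alone at 100 µM to check for any rise in [Ca2+]i.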

[7] = molecular target: T4, Endothelin receptor type B; experiment: Binding affinity towards Endothelin B receptor in human girardi heart cell membranes; how it was run: as §1
[8] = Ability to antagonize ET-1 mediated constriction in rabbit pulmonary arteries; type: functional, Oryctolagus cuniculus
[9] = Ability to antagonize ET-A mediated vasoconstrictor activity in isolated porcine coronary arteries; type: functional; settings: read-out: pA2 (converted)
How it was run: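 Isolated porcine coronary artery rings were contracted with ET-1, an ETA-mediated response, following a reported method. Antagonism was quantified as a pA2 value.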

| IC50 (Endothelin-1 receptor [1]) | IC50 (Endothelin-1 receptor [2]) | IC50 [3] | IC50 [4] | IC50 [6] | IC50 [7] | SMILES | Kb [5] | pA2 [8] | Kb [9] |
| --- | --- | --- | --- | --- | --- | --- | --- | --- | --- |
| 6.4 nM | 1.9 nM | 1.8 nM | 3.6 nM |  |  | CCSCC(NC(=O)[C@@H](Cc1c(Br)[nH]c2ccccc12)NC(=O)C(CC(C)C)NC(=O)N1[C@H](C)CCC[C@@H]1C)C(=O)O (stereo not given in full) |  |  |  |
| 2400 nM |  | 2.3 nM |  | 4 nM | 5 nM | CCCCC(NC(=O)[C@@H](Cc1c(C#N)[nH]c2ccccc12)NC(=O)C(NC(=O)N1[C@H](C)CCC[C@@H]1C)C(C)C)C(=O)O (stereo not given in full) | 3.16 nM |  |  |
| 13 nM | 3.8 nM | 0.81 nM |  |  | 1.1 nM | CCCCC(NC(=O)[C@@H](Cc1c(Br)[nH]c2ccccc12)NC(=O)C(NC(=O)N1[C@H](C)CCC[C@@H]1C)C1CC1)C(=O)O (stereo not given in full) |  | 6.4 | 12.6 nM |
